KCNQ1 act: human KCNQ1 channel potentiation or activation. CHO-K1 KCNQ1, thallium flux FluxOR fluorescence; stronger effect = higher value. AID 2648. hit rate 0.35% among 310,000. B-score at 10 µM. P51787;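 active = fluorescence ratio B-score, a plate-corrected score, at least three library SD, with initial intensity B-score within 5 SD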
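Test system: CHO-K1 cells stably expressing KCNQ1 / Medium: assay buffer / Also added: depolarizing K+/Tl+ stimulus, K2SO4 and Tl2SO4 each 12.5 mM in 5x stock / Incubation: 90 min dye loading and 20 min compound exposure, both at room temperature / Signal: thallium influx via FluxOR fluorescence, kinetic imaging / Evaluation: B score of baseline-normalized fluorescence ratio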
KCNQ1 block: human KCNQ1 channel inhibition | P51787 | CHO-K1 KCNQ1, FluxOR thallium flux fluorescence; stronger effect = higher value | B-score at 10 µM | hit rate 1.3% among 310,000;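 active = compounds whose thallium flux B-score, printed positive for inhibition, exceeds three library SD while starting fluorescence stays within three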;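 note: channel opened by potassium depolarization with thallium stimulus after 20 min compound exposure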
KCNK3 inh: human KCNK3 channel inhibition, primary screen; CHO-KCNK3 thallium flux, FluxOR fluorescence; stronger effect = lower value; B-score at 10 µM; hit rate 0.84% among 340,000;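 active = B-score under library mean minus 4 SD, starting fluorescence ratio at most library mean plus 5 SD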;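 note: more negative B-score means stronger inhibition of thallium flux through KCNK3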
Target sequence (O14649 whole entry, looked up): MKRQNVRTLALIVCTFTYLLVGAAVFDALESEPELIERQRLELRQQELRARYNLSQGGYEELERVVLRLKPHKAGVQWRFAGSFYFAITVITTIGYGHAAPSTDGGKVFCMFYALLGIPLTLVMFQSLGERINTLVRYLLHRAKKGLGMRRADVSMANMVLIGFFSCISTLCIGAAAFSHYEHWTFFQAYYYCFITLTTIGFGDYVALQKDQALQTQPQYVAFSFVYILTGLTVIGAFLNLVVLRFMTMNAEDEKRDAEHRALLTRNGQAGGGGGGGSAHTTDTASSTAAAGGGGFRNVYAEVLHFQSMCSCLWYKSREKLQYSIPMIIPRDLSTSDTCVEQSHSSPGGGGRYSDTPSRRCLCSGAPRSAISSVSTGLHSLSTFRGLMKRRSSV
hERG rescue: compounds protecting human hERG from proarrhythmic drug block; Q12809; CHO-hERG, FluxOR thallium flux, dofetilide IC70 present; activation (rescue from dofetilide block), less the hit threshold, % at 10 µM; hit rate 0.51% among 310,000; AID 1511;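 active = activation above the mean of controls blocked by dofetilide plus 5 SD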;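 note: thallium influx through hERG after potassium depolarization seen as dye fluorescence rise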
Kir21 inh: Kir2.1 (mouse) channel inhibition. B-score at 10 µM. HEK293-Kir2.1, FluxOR thallium flux fluorescence; stronger effect = lower value. P35561. AID 1672. hit rate 0.85% among 310,000;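 active = fluorescence ratio B-score at or below minus 3 SD of library scores, with starting-brightness B-score within 2 SD, cut at about -4.2 in these data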;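 note: channel flux triggered by added potassium and thallium sulfate stimulus; B-score of peak minus minimum fluorescence over baseline after thallium stimulus; more negative B-score means stronger Kir2.1 block with less thallium influx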
KCNK9 inh: human KCNK9 channel inhibition. Q9NPC2. HEK293 KCNK9, FluxOR thallium flux fluorescence; stronger effect = lower value. B-score at 10 µM. hit rate 1.2% among 310,000. AID 488922;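 active = ratio B-score over 3 SD below the library mean, with starting fluorescence within 5 SD of its mean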;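 note: negative B-score means less thallium flux so channel inhibition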
KCNK9 block conf: confirmation of human KCNK9 potassium channel inhibitors | shares compounds with KCNK9 inh | HEK293 KCNK9 cells, FluxOR thallium flux fluorescence | inhibition, % at 10 µM | hit rate 43% among 4,900;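 active = thallium signal inhibited by more than 5 SD of the compound-free buffer control wells, on both duplicate plates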;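 note: 0% = assay buffer control wells without compound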
Kir2-1 spec: tests whether KCNK9 modulators also affect mouse Kir2.1; AID 492993; inhibition, % at 10 µM; Kir2.1 cells, FluxOR thallium flux fluorescence; shares compounds with KCNK9 inh; hit rate 4% among 4,900;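 active = thallium signal drop more than 5 SD beyond the mean of the no-compound control wells, seen in both duplicate plates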;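 note: signal is fluorescence rise after thallium addition divided by baseline fluorescence; plate controls were assay buffer only for no effect and full block by chlorpromazine control for full effect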
KCNK9 uninduced: second counter-screen for KCNK9 modulators: effect in non-induced cells | shares compounds with KCNK9 inh | non-induced KCNK9-HEK293, FluxOR thallium flux | inhibition, % at 10 µM | hit rate 40% among 4,900 | AID 492997;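 active = thallium signal drop beyond 5 SD of the untreated control mean, on both duplicate plates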;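 note: plate controls were buffer only IC0 wells for no effect and SID17386958 at its maximal inhibitory level for full effect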
* marks the source's active call; other numbers are inactive results; i = inactive; / = not tested or not shown. Hits are enriched below; roughly 3.7% of the tested compounds scored in any of these assays.

SMILES | KCNQ1 act | KCNQ1 block | KCNK3 inh | hERG rescue | Kir21 inh | KCNK9 inh | KCNK9 block conf | Kir2-1 spec | KCNK9 uninduced
Fc1ccc(Cn2c(SCc3ccc(F)c(C(F)(F)F)c3)nnc2C(F)(F)F)cc1 | i | i | i | -10 | -0.37 | -10* | 42%* | i | 44%*
Cc1cc(C)c(O)c(-c2n[nH]c3c2C(c2cccc(O)c2)N(Cc2ccco2)C3=O)c1 (stereo not drawn) | i | i | i | -9 | 1.4 | -11* | 58%* | i | 41%*
Cc1nc(-c2nc(-c3c(C(=O)NNC(=O)Nc4cccc(Cl)c4)noc3C)cs2)cs1 | i | i | i | -10 | -1.2 | i | / | / | /
C=CCn1c(SCc2csc(C)n2)nc2sc3c(c2c1=O)CCCCC3 | i | i | i | -17 | 0.48 | i | / | / | /
O=C(CSc1nc2ccccc2o1)Nc1ccccc1N1CCCCCC1 | i | i | i | -15 | -3.3 | -11* | 61%* | 40%* | 41%*
Cc1ccc(S(=O)(=O)NCCC(=O)N2CCN(c3ccccc3)CC2)cc1C | / | / | i | / | / | / | / | / | /
CCc1ccccc1NC(=O)COc1ccc(N2CC(C(N)=O)CC2=O)cc1 (stereo not drawn) | i | i | i | -4 | -0.03 | i | / | / | /
COc1ccc2c(-c3ccccc3)cc(=S)[nH]c2c1 | i | i | i | -6 | 1.3 | i | / | / | /
Clc1cccc(C2CCN(Cc3nc(COc4ccccc4)no3)C2)c1 (stereo not drawn) | i | i | i | -13 | 0.04 | i | i | i | i
Cc1ccc(C(C)C)c(OCc2nn(CC(=O)c3ccc(OC(F)F)cc3)c3[n+]2CCCCC3)c1 | i | 9* | i | -28 | -2.3 | -8.4* | 51%* | i | i
CCCn1c(C)cc(C(=O)CSc2nc3ccccc3c(=O)n2Cc2ccco2)c1C | i | i | i | -2 | -0.14 | i | i | i | i
O=c1cc(COc2ccccc2[N+](=O)[O-])nc2sccn12 | i | i | / | -9 | 0 | i | / | / | /
CC(=O)NNC(=S)NC(=O)c1cccc([N+](=O)[O-])c1 | i | i | i | -6 | 0.48 | i | / | / | /
CCOc1cc(C)c(C(C)C)cc1S(=O)(=O)N1CC(C)OC(C)C1 (stereo not drawn) | i | i | i | -8 | -1.3 | i | / | / | /
CN(C(=O)COC(=O)CCc1c[nH]c2ccccc12)C(c1ccccc1)c1ccccc1 | i | i | i | -12 | 0 | -9.5* | 44%* | i | 28%*
CN(CC(=O)Nc1ccccc1Oc1ccccc1)Cc1ccccc1F | i | i | i | -20 | -5.1* | -13* | 78%* | 47%* | 42%*
CCOC(=O)C1=C(C)NC(=S)NC1c1ccc(-c2cccc(Cl)c2C)o1 (stereo not drawn) | i | i | i | -7 | 0.61 | -8.6* | i | i | i
CCOc1ccc2cc(/C=C/C(=O)c3ccco3)c(Cl)nc2c1 | i | i | -9.6* | -8 | -0.03 | -12* | i | i | 33%*
COc1ccc(C2=C(C)C(N3CCN(C(=O)c4ccco4)CC3)=NS2(=O)=O)cc1 | i | i | i | -2 | 2 | i | / | / | /
Cc1cc(C)nc(/N=C(\N)Nc2ccc(OCCC(C)C)cc2)n1 | i | i | i | -12 | -3.2 | i | / | / | /
COc1ccc(C(=O)OCC(=O)N2CCC(C)CC2)cc1S(=O)(=O)N1CCOCC1 | / | / | i | / | / | / | / | / | /
CN(C)c1cc(N/N=C/c2ccccc2C(F)(F)F)nc(N(C)C)n1 | i | i | i | -13 | 2.6 | i | i | i | i
O=C(CSc1nc2c(cnn2-c2ccccc2)c(=O)[nH]1)N1N=C(c2cccs2)CC1c1ccc(F)cc1 (stereo not drawn) | i | i | i | -26 | 2 | -14* | i | i | i
COc1cn(-c2ccccc2)nc1C(=O)Nc1ccc(C)cc1 | i | i | i | -11 | -0.12 | i | / | / | /
Cc1ccc(C(=O)OCC(=O)NC2CCCCCC2)c(C)c1 | / | / | i | / | / | / | / | / | /
SMILES | KCNQ1 act | KCNQ1 block | KCNK3 inh | hERG rescue | Kir21 inh | KCNK9 inh | KCNK9 block conf | Kir2-1 spec | KCNK9 uninduced
CC1CN=C2C(C(=O)Nc3ccccc3)=C(O)CC(c3ccccc3)N21 (stereo not drawn) | i | i | i | -1 | 0.14 | i | / | / | /
N#C/C(=C\c1c(Cl)cccc1Cl)c1nc2ccccc2[nH]1 | i | i | i | -13 | -1 | -8.8* | 46%* | i | i
CC(=O)c1c(C)[nH]c(C(=O)OCC(=O)c2ccc3c(c2)NC(=O)CO3)c1C | / | / | i | / | / | / | / | / | /
COc1ccc(CNC(=O)CN(c2ccc(C)cc2)S(=O)(=O)c2c(C)noc2C)cc1 | i | i | i | -4 | -0.41 | i | / | / | /
COc1ccc(C(=O)C2CCCN(Cc3cccn3-c3nccs3)C2)cc1F (stereo not drawn) | i | i | i | -21 | -1.4 | i | i | i | i
c1ccc(-c2nc(-c3cccs3)[nH]c2-c2ccccc2)cc1 | i | i | i | -4 | 1.2 | i | / | / | /
CC(C)Cn1c(SC(C)C(=O)Nc2ccc3c(c2)OCCO3)nc2ccccc2c1=O (stereo not drawn) | i | i | i | -3 | 0.19 | -8.5* | i | i | i
COc1ccccc1C1CCN(C(=O)c2ccccc2)CC1 | i | i | i | -9 | 0.01 | i | / | / | /
COc1cc(C2Nc3ccccc3C(=O)N2c2ccc(Cl)cc2)c(Cl)cc1OCC(=O)O (stereo not drawn) | i | i | i | -8 | -0.43 | i | / | / | /
COCCOC(=O)C1=C(C)NC(C)=C(C(=O)OCCOC)C1/C=C/c1ccccc1OC | i | i | i | -7 | -1.9 | i | i | i | i
CCOc1ccc(C2=C(C=C(C#N)C#N)C(c3ccccc3)c3ccccc3O2)cc1 (stereo not drawn) | i | i | i | -9 | -1.4 | -11* | 50%* | i | 24%*
CCOc1ccc(NC(=O)CCCN2C(=O)C(c3ccccc3)Oc3cccnc32)cc1 (stereo not drawn) | i | i | i | -6 | 0.39 | i | / | / | /
CCn1c(=O)c(=O)[nH]c2c(=O)oc3ccc(S(=O)(=O)Nc4ccccc4)cc3c21 | i | i | i | -12 | -0.05 | i | / | / | /
Cc1nc(N2CCN(C)CC2)c2c(C)c(C(=O)Nc3ccc(F)cc3)sc2n1 | i | i | i | -4 | 0.37 | i | / | / | /

Compound activity as filed in PubChem BioAssay.
